PubChem BioAssay AID463104 (Sanford-Burnham Center for Chemical Genomics, 2010)
Among all 330,000 compounds or so, about 1,100 (0.33%) were called active. What follows is part of a selection rich in actives, with near analogues and random picks from the rest. A number with no mark means an inactive call.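 Rule for the calls: active = versus positive control, 20 µM dose yields 30% or more activation; inactive = the rest.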

assay: activators of adaptive XBP1 UPR arm, primary screen, cell-based, CHO-XBP1 luciferase reporter, luminescence, uHTS (AID 463104); details: IRE1-XBP1 UPR activation, at 20 µM, stronger effect = higher value, percent of tunicamycin response, DMSO as zero;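 note: 100% = tunicamycin at 10 µg/mL and 0% = DMSO only wells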
Method in brief: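 Material: CHO cell line with stable XBP1 luciferase reporter; schedule: 16-18 h cell attachment at 37 °C, then 6 h compound exposure; signal: glow luminescence from Steady-Glo reagent; medium: serum-containing F12 medium, 10% FBS; benchmarks: tunicamycin 10 µg/mL and vehicle-only wells; read-out: percent activation relative to tunicamycin reference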

Structure (SMILES) | activation
COc1cccc(Cn2cc(/C=N/NC(=O)c3cc(O)cc(O)c3)c3ccccc32)c1 | -0.87%
Cc1ccc(OCC(=O)Nc2ccc3oc(=O)ccc3c2)cc1C | -0.41%
COc1cc(NC(=O)c2cncc(-c3ccc(C#N)cc3)c2)cc(C(=O)Nc2cccc(C(F)(F)F)c2)c1 | 125% (active)
CCOC(=O)c1c(NC(=O)CNC2CCCc3ccccc32)sc(C(N)=O)c1C (stereo unspecified) | 39.6% (active)
Nc1nc(Nc2ccccc2F)nc(NC2CCCCC2)c1[N+](=O)[O-] | 11.1%
CC1(C)C=C2[C@H]3CC[C@@H]4[C@@]5(C)CCC(=O)C(C)(C)[C@@H]5CC[C@@]4(C)[C@]3(C)CC[C@@]2(C(=O)O)CC1 | 2.72%
COc1ccccc1C(=O)NCCC(=O)NCC(c1ccco1)N1CCCCC1 (stereo unspecified) | -0.9%
OCCNc1nc(Nc2ccc(Cl)c(Cl)c2)nc2ccccc12 | 46.6% (active)
CC1CCCCC1NC(=O)CN1CCC(O)(c2ccc3c(c2)OCO3)CC1 (stereo unspecified) | -2.34%
Cc1ccc(SCC(=O)NC(=O)NCc2ccco2)c(C)c1 | 1.4%
c1ccc(-c2csc(N3CCc4ccccc4C3)n2)cc1 | 2.31%
CCOC(=O)N1CCN(C(=O)c2n[nH]c(=O)c3ccccc23)CC1 | -2.8%
COc1ccc(S(=O)(=O)NCCc2cc3ccc(C)c(C)c3[nH]c2=O)cc1 | -3.05%
COC(=O)c1c(NC(=O)CN2CCN(S(=O)(=O)c3ccccc3[N+](=O)[O-])CC2)sc2c1CCC(C)C2 (stereo unspecified) | -0.95%
Cc1ccc(/C=C/C(=O)OCC(=O)Nc2cccnc2Cl)cc1 | -1.42%
COCCCNc1nc2c(-c3cccc(C)c3)nnn2c2ccc(Cl)cc12 | 26.4%
COc1ccc(NC(=O)c2nc(-n3nc(C)cc3C)ccc2Cl)cc1Cl | -2.77%
CCCc1nc2ccccc2c(=O)n1NC(=O)c1c(O)c2ccccc2[nH]c1=O | -2.34%
O=C(COc1ncnc2ccccc12)NC(=O)NCc1ccccc1 | -0.7%
CC(C)c1nccn1S(=O)(=O)c1cc([N+](=O)[O-])ccc1Cl | 0.9%
COc1ccccc1N=Cc1c(O)c2ccccc2oc1=O | 120% (active)
Cc1ccc(CSCCNC(=O)CN(c2ccc(F)cc2)S(C)(=O)=O)cc1 | -2.57%
Cc1ccc(Nc2nc(N)nc(CSc3nnc(C)s3)n2)cc1 | 3.11%
COc1ccccc1N=C(C)C1=C(O)COC1=O | 0.65%

Structure (SMILES) | activation
CCCCCCCCCCOC(=O)Cn1c(COc2ccc(C)cc2)[n+](C)c2ccccc21 | 41.7% (active)
CCOC(=O)/C=C/CN(C(=O)OC(C)(C)C)S(=O)(=O)N1CC=CC1 | -0.55%
Cc1ccc(N2C(=O)CC(N3CCSCC3)C2=O)c(C)c1 (stereo unspecified) | 2.27%
CSc1ccccc1NC(=O)C(C)N1C(=O)c2ccccc2S1(=O)=O (stereo unspecified) | 0.16%
CC1(C)Cc2ccccc2-c2nc(CN3CCOCC3)[nH]c(=O)c21 | 2.37%
C=CC[C@@H](CC(=O)N[C@H](CO)Cc1ccccc1)C(=O)N[C@H](C)COC(=O)[C@@H](CC=C)Cc1ccc(F)cc1 | -2.99%
CC(=O)OCCN(CCCn1c(-c2ccncc2)nc2ccccc21)c1nc(-c2ccc(C)cc2)cs1 | -1.12%
CCCc1cc(=O)[nH]c2nnc(SCC(=O)Nc3nnc(SCC)s3)n12 | -0.61%
COc1cc(C(=O)NC2CCN(C)CC2)ccc1Nc1ncc2c(n1)N(C1CCC(O)CC1)CCC(=O)N2C (stereo unspecified) | -2.3%
CC(C)(C)n1nc(Cc2cccc3ccccc23)c(C#N)c1N | 3.6%
COc1ccc(S(=O)(=O)N(CC(=O)N/N=C/c2ccccc2C(=O)O)c2ccccc2OC)cc1 | -1.28%
CC(C)(C)OC(=O)C[C@@H]1C/C=C\C[C@@H](CC(=O)N[C@H](CO)Cc2ccccc2)C(=O)NC[C@@H](c2ccccc2)OC1=O | -1.85%
O=C(NCc1ccccc1Cl)NC(=O)c1csc([N+](=O)[O-])c1 | -1.89%
CC(C)(C)OC(=O)C[C@H]1C/C=C\C[C@@H](CC(=O)N[C@H](CO)Cc2ccccc2)C(=O)NC[C@@H](c2ccccc2)OC1=O | 5.5%
OCCC1CN(Cc2ccccc2-c2ccco2)CCN1Cc1ccsc1 (stereo unspecified) | -1.57%
Cc1ccc(NC(=O)c2cccs2)cc1S(=O)(=O)N(C)C | 1.24%
N#CC(=C1SC=CS1)c1nc(-c2ccccc2)cs1 | 30.8% (active)
COc1ccc(-c2ccc(CCC(=O)O)n2-c2ccc(O)cc2)cc1 | -1.71%
Cc1noc(C)c1CSCC(=O)N(CCC(C)C)c1c(N)n(Cc2ccccc2)c(=O)[nH]c1=O | -4.01%
COc1ccc(C(=O)OCC(=O)N2CC(=O)Nc3ccccc32)cc1Br | 0.2%
COC(=O)c1ccc(COc2ccc(/C=N/NC(=O)C(=O)Nc3ccc(OC)cc3)cc2OC)o1 | -0.77%
CCC(C(=O)N1CCN(S(=O)(=O)c2sc(C(=O)O)c(C)c2C(=O)O)CC1)c1ccccc1 (stereo unspecified) | -0.89%
c1ccc2c(c1)C(=NC1CCCCC1)NC2=NC1CCCCC1 | 3.14%
Cc1cc(NC(=O)CSc2nnc(-c3ccco3)n2N)no1 | 1.89%

Structure (SMILES) | activation
COc1ccc(C)cc1N(C)C(=O)c1coc(=O)c2ccccc12 | 2.41%
N#Cc1ccc(Oc2ccc(C(F)(F)F)cc2NC(=O)c2ccc(F)cc2)cc1 | 0.22%
CCCN1CCn2c3c(c4cc(Br)ccc42)CCCC31 (stereo unspecified) | -0.93%
C=CC[C@@H](CC(=O)N[C@@H](CO)Cc1ccccc1)C(=O)N[C@H](COC(=O)[C@H](CC=C)CC(=O)OC(C)(C)C)Cc1ccccc1 | 32.4% (active)
Cc1cccc(NC(=O)CN2CCN(C(=O)C3CCN(C(=O)/C=C/c4ccccc4)CC3)CC2)c1C | -2.16%
O=S(=O)(c1ccc(-c2ccno2)s1)N1CCCCC1 | -1.02%
O=C(NC(=S)Nc1ccc2oc(=O)ccc2c1)c1ccc(-c2cccc(Cl)c2Cl)o1 | 76.8% (active)
Cc1ccc(S(=O)(=O)/N=C(/Nc2ccccn2)c2ccc(Cl)cc2)cc1 | 1.88%
CCOC(=O)N1CCN(C(=O)Cn2cnc3ccccc3c2=O)CC1 | -3.17%
COc1ccc(CNC(=O)CCC(=O)Nc2nnc(C(C)C)s2)cc1 | 2.87%
CCOC1CCCCC1NS(=O)(=O)c1ccc(Cl)cc1 (stereo unspecified) | -1.12%
Cc1ccc(NC(=O)c2ccc(Oc3ncccn3)cc2)cc1 | 0.13%
Oc1cccc2ccc(/C=C/c3ccc(Br)s3)nc12 | 54.5% (active)
CC(=O)N1CCC(N(C(=O)Nc2ccc(Cl)cc2)C(C)C)CC1 | 2%
CN(C)CCCN(C(=O)c1ccc(S(=O)(=O)N2CCCc3ccccc32)cc1)c1nc2ccc(F)cc2s1 | 20.8%
N#CC(=C1CCCC1)c1nc(-c2ccc(Cl)cc2)cs1 | -2.04%
CC1CCCCC12NC(=O)N(CC(=O)N1CCN(c3ccccc3)CC1)C2=O (stereo unspecified) | -1.08%
CN(c1cccc(NC(=O)Nc2ccc(Cl)cc2)c1)S(C)(=O)=O | 33.6% (active)
Cc1ccc(-n2ncc3c2CC(C)(C)CC3NC(=O)CCc2cnn(C)c2)cc1 (stereo unspecified) | -4.76%
CC(=O)Nc1ccc(CC#N)cc1 | -1.91%
N#Cc1cc([N+](=O)[O-])ccc1Oc1cccc(/C=N/NC(=O)c2ccc(Cl)cc2)c1 | -0.61%
COc1ccc(-c2nc3ccccc3n2CCC(C)C)cc1OC | -2.77%
O=C(/C=C/c1ccccc1)c1ccccc1O | 78.8% (active)
Cc1nc2c(ncn2-c2ccccc2)c(=O)n1NC(=O)CN1CCCC1 | 0.65%

Structure (SMILES) | activation
CC(=O)C1(C)N(O)C(C)(C)C(c2cccs2)=[N+]1[O-] (stereo unspecified) | -1.47%
Nc1c(NCCc2ccccc2)c2ccccc2oc1=O | -1.1%
COC(=O)Cc1csc(Nc2c(C)n(C)n(-c3ccccc3)c2=O)n1 | -0.87%
C=CC[C@@H](CC(=O)N[C@@H](CO)Cc1ccccc1)C(=O)NCCOC(=O)[C@@H](CC=C)CC(=O)OC(C)(C)C | -2.2%
CS(=O)(=O)N(CC(=O)N/N=C/c1ccccn1)c1ccc(Oc2ccccc2)cc1 | 1.21%
Oc1ccc(Br)cc1/C=N/Nc1ccccn1 | 88.3% (active)
O=C1CSC2=NCN(c3ccccc3)CN12 | 1.38%
CCN1C(=O)N[C@@H](c2ccccc2)[C@H](C(C)=O)[C@H]1C | 34.5% (active)
O=C(CCCCCn1c(=S)[nH]c2cc3c(cc2c1=O)OCO3)N1CCN(c2ccc(F)cc2)CC1 | 38.5% (active)
CCN(CC)CCn1c(/N=C/c2cc(Br)ccc2O)nc2ccccc21 | -2.54%
N#Cc1c(N)nc2c3c(sc(=N)c2c1N)NC(=O)CC3c1ccccc1Cl (stereo unspecified) | 31.5% (active)
CCc1nc(C)cn1S(=O)(=O)c1cc([N+](=O)[O-])ccc1Cl | 45.1% (active)
Cc1ccc(Cc2cnc(NC(=O)/C(C#N)=C/c3ccc(-c4cccc([N+](=O)[O-])c4)o3)s2)cc1 | 131% (active)
COc1ccccc1CNC(=O)c1ccc(Cl)c(S(=O)(=O)N2CCCC2)c1 | -2.56%
Cc1cccc(NC(=O)CSC(N)=O)c1C | 0.46%
CC(C)(C)c1cc(P(=O)(c2ccccc2)c2ccccc2)ccc1O | -1.41%
Cc1ccc(NC(=O)COc2ccc(/C=C3/NC(=O)NC3=O)cc2)cc1 | -3.85%
CCOc1ccccc1C(=O)NC1CC2CCCC(C1)N2Cc1ccccc1 (stereo unspecified) | 2.18%
CN(C)c1ccc(NC(=O)c2ccncc2)c2ccccc12 | -0.55%
CCC1(CC)Cc2ccccc2-c2nc(CCl)[nH]c(=O)c21 | 45.2% (active)
CC(C)Oc1ccc(S(=O)(=O)N2CCOCC2)cc1NC(=O)C1CSC2(C)CCC(=O)N12 (stereo unspecified) | -2.58%
Cc1ccc(S(=O)(=O)N(CC(=O)N/N=C/c2ccc(F)cc2)c2cccc3cccnc23)cc1 | 44.4% (active)
CCN(CC(=O)NCc1ccc(Cl)cc1)C(=O)CSc1ccccc1 | -3.45%
CC1(C)Cc2ccccc2-c2[nH]c(=S)[nH]c(=O)c21 | -3.14%
